Pf Dd2 growth: blocks growth of Plasmodium falciparum Dd2 parasites; P. falciparum Dd2 growth, SYBR Green, 72 h; active compounds read low; activity change, % at 10 µM; hit rate 2.3% among 94,000; in the data active = activity change below about -80%
IDH1 mut inh: blocks human IDH1 R132H reductase activity; O75874; diaphorase/resazurin fluorescence, 60 min; inhibition, % at 10 µM; hit rate 0.18% among 70,000; AID 624101; in the data active = inhibition above about 34%;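 note: 0% = DMSO and 100% = no enzyme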
Target sequence (O75874 whole entry R132H): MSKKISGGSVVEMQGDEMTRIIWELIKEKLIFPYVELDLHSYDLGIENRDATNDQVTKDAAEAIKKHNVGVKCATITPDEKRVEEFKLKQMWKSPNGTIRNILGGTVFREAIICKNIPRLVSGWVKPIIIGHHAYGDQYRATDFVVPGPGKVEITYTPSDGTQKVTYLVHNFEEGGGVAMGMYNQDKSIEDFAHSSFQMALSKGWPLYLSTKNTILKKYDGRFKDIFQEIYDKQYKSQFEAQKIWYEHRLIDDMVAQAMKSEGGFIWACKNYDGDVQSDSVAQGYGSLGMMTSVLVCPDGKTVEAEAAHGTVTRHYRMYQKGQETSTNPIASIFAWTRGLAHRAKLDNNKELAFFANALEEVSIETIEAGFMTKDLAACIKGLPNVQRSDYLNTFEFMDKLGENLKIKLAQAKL
T cruzi growth: blocks T. cruzi growth in NIH3T3 culture; T. cruzi beta-gal in NIH3T3, GalScreen luminescence, 90 h; inhibition, % at 8.34 µM; hit rate 5.9% among 77,000; AID 624255;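 active = mean inhibition above about 93%, with at least 55% of replicates each passing it, limit read from the data, passing the limit was not always enough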
GASC1 inh: blocks human GASC-1 (KDM4C) demethylase activity | GST-KDM4C 2-372, H3K9me3 peptide, LANCE TR-FRET | inhibition, % at 12.5 µM | Q9H3R0 | hit rate 0.15% among 96,000;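 active = mean replicate inhibition above about 25%, with at least 55% of replicates also reaching it, limit read from the data, passing the limit was not always enough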
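System: N-terminal GST-fused human GASC-1 (KDM4C) fragment, residues 2-372 / Amount: 10 nM GST-KDM4C in enzyme reaction / Also added: H3K9me3 peptide with Fe(II)/2OG / Times: 30 min demethylation and 1 h detection at room temperature / Signal: LANCE TR-FRET / Read-out basis: Fall in 671/618 emission ratio as inhibition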
Numbers without * were called inactive; ? = inconclusive; . = not tested or not shown; ! = not confirmed by another sample. Only some compounds are listed: those with a hit (about 5.9% of all), similar ones and a draw of the others.

SMILES | Pf Dd2 growth | IDH1 mut inh | T cruzi growth | GASC1 inh
C[C@@H]1CN([C@@H](C)CO)C(=O)c2c(c3ccccc3n2C)-c2ccccc2CO[C@@H]1CN(C)Cc1ccc(F)cc1 | -56 | . | . | 0
CC(/C=C/C(=O)NO)=C\c1ccccc1OC[C@@H]1[C@H]2C[C@H]3c4[nH]c5ccccc5c4CCN3C[C@@H]2CC[C@@H]1O | . | 74* | . | .
COc1ccc(S(=O)(=O)Nc2ccc3c(c2)C(=O)N([C@@H](C)CO)C[C@H](C)[C@H](CN(C)C(=O)Nc2cccc4ccccc24)OCCCC[C@@H](C)O3)cc1 | -82* | -2 | . | -1
CC(C)CC#Cc1ccc2c(c1)O[C@@H](CN(C)Cc1cncnc1)[C@H](C)CN([C@@H](C)CO)S2(=O)=O | -36 | 0 | 82 | 2
C[C@@H]1CN([C@@H](C)CO)C(=O)c2cccc(NC(=O)C3CC3)c2O[C@@H]1CN(C)S(=O)(=O)c1ccc(F)cc1 | -18 | . | 52 | 0
O=S1(=O)N=C(N(Cc2ccccc2O)c2ccc(Cl)cc2)c2ccccc21 | . | 0 | . | .
COc1ccc2c3c(n(C)c2c1)[C@H](CO)N(C(=O)C1CC1)CC31CCN(C)CC1 | -86* | . | . | -1
CN(C)c1ccc2c(c1)[C@H]1C[C@H](CC(=O)NCc3ccccn3)O[C@H](CO)[C@H]1O2 | -14 | -3 | 0 | 34*
O=C(O)c1cc(N(Cc2ccccc2O)Cc2cc(O)ccc2O)ccc1O | . | 41* | . | .
Cc1ccc(S(=O)(=O)N(C)C[C@H]2OCCCC[C@H](C)Oc3ccc(NS(=O)(=O)c4ccccc4)cc3C(=O)N([C@H](C)CO)C[C@H]2C)cc1 | -80 | . | ? | -2
C[C@@H]1CN([C@H](C)CO)C(=O)c2cccc(NC(=O)CCCCCC(=O)Nc3ccccc3N)c2O[C@H]1CN(C)Cc1ccccc1 | -88* | -1 | . | -4
C[C@@H]1CCCCO[C@H](CN(C)CC2CC2)[C@H](C)CN([C@@H](C)CO)C(=O)c2cc(NC(=O)Nc3ccc(C(F)(F)F)cc3)ccc2O1 | -80* | . | 69 | -2
C[C@@H]1CN([C@H](C)CO)S(=O)(=O)c2ccc(C#Cc3ccccc3)cc2O[C@H]1CN(C)C(=O)C1CC1 | -79 | 1 | 58 | -3
COc1ccc(S(=O)(=O)N(C)C[C@@H]2OCCCC[C@@H](C)Oc3ccc(NC(=O)Nc4ccc5c(c4)OCO5)cc3C(=O)N([C@@H](C)CO)C[C@@H]2C)cc1 | -88* | . | 75 | 1
O=S(=O)(NC1CCN(Cc2ccc(OCCO)cc2)CC1)c1cc(Cl)ccc1Cl | . | 37* | . | .
C[C@H]1CN([C@@H](C)CO)C(=O)c2c(c3ccccc3n2C)-c2ccccc2CO[C@@H]1CN(C)C(=O)Nc1cccc(Cl)c1Cl | -84* | . | . | -5
C/C=C/c1ccc([C@@H]2[C@H](CO)N3CCCCN(C(=O)Nc4ccc(OC)cc4)C[C@@H]23)cc1 | -24 | . | 61 | -3
Cc1noc(C)c1S(=O)(=O)N(C)C[C@H]1OCCCC[C@@H](C)Oc2ccc(NC(=O)Nc3ccc(C(F)(F)F)cc3)cc2C(=O)N([C@@H](C)CO)C[C@H]1C | -71 | . | 97* | 0
COc1cccc(NC(=O)Nc2ccc3c(c2)C(=O)N(C)C[C@@H](OC)[C@H](C)CN[C@@H](C)CO3)c1 | -87* | 0 | 26 | -2
COc1ccc(NC(=O)Nc2ccc3c(c2)C(=O)N([C@@H](C)CO)C[C@H](C)[C@H](CN(C)S(=O)(=O)c2ccc(Cl)cc2)OCCCC[C@@H](C)O3)cc1 | -87* | . | 80 | 6
CN1c2ccc(C3=CCCCC3)cc2[C@@H]2[C@@H](CCN2C(=O)C2CCCCC2)[C@@H]1CO | 2 | . | . | .
COc1ccccc1CNC(=O)C[C@@H]1C[C@@H]2c3cc(NC(=O)Cc4ccncc4)ccc3O[C@@H]2[C@H](CO)O1 | -47 | 0 | -45 | -1
C[C@H](CO)N1C[C@H](C)[C@H](CN(C)CC2CCCCC2)OCCCC[C@H](C)Oc2ccc(NS(C)(=O)=O)cc2C1=O | -22 | 2 | 36 | 1
CCCC#Cc1ccc2c(c1)O[C@H](CN(C)C(=O)c1ccncc1)[C@@H](C)CN([C@@H](C)CO)S2(=O)=O | -49 | 7 | 80 | -3
C[C@@H]1CCCCO[C@@H](CN(C)Cc2ccc(Cl)c(Cl)c2)[C@H](C)CN([C@@H](C)CO)C(=O)c2cc(NC(=O)Cc3ccccc3)ccc2O1 | -66 | 0 | 63 | 1
SMILES | Pf Dd2 growth | IDH1 mut inh | T cruzi growth | GASC1 inh
N#Cc1ccc(-c2ccc([C@@H]3[C@@H]4CN(S(=O)(=O)Cc5ccccc5)C[C@H]3N4)cc2)cc1 | -86* | . | . | 0
Cc1noc(C)c1S(=O)(=O)N(C)C[C@@H]1OCCCC[C@@H](C)Oc2ccc(NC(=O)NC(C)C)cc2C(=O)N([C@@H](C)CO)C[C@@H]1C | 8 | 1 | 48 | 1
COc1cc(OC)c(NC(=O)CN(C)S(=O)(=O)c2ccc(C)cc2)cc1Cl | . | 0 | . | .
COc1ccc(-c2ccc([C@H]3[C@H](C#N)N(C(=O)NC(C)C)[C@H]3CO)cc2)cc1 | -54 | . | 90 | -1
COc1ccc(S(=O)(=O)N(C)C[C@@H]2Oc3ncc(/C=C/c4ccccc4)cc3C(=O)N([C@H](C)CO)C[C@H]2C)cc1 | -20 | 0 | . | -4
C[C@@H]1CCCCO[C@H](CN(C)Cc2ccc(C(F)(F)F)cc2)[C@@H](C)CN([C@@H](C)CO)C(=O)c2cc(NC(=O)c3ccccc3)ccc2O1 | -86* | 2 | 68 | -2
CO[C@H]1CN(C)C(=O)c2ccc(NS(=O)(=O)c3ccc(Cl)cc3)cc2OC[C@H](C)NC[C@H]1C | 1 | 0 | 8 | -1
COc1ccc2c3c([nH]c2c1)[C@@H](CO)N(C(=O)Nc1cccc(F)c1)CC31CN(CC2CCOCC2)C1 | -93* | . | . | -2
C[C@@H]1CN([C@H](C)CO)C(=O)c2cccc(NC(=O)Nc3ccc(C(F)(F)F)cc3)c2O[C@@H]1CN(C)CC1CC1 | -40 | 0 | 37 | 0
COc1ccc(NC(=O)Nc2cccc3c2O[C@H](CN(C)Cc2ccc(C(=O)Nc4ccccc4N)cc2)[C@H](C)CN([C@@H](C)CO)C3=O)cc1 | -94* | . | . | -2
CCNC(=O)[C@H]1[C@H](CO)[C@H]2Cn3c(ccc(C4=CCCCC4)c3=O)[C@H]2N1C(=O)c1cnccn1 | -13 | . | 66 | 0
Cc1cc(Cl)c(S(=O)(=O)NC23CC4CC(CC(C4)C2)C3)cc1OCC(N)=O | . | 1 | . | .
C[C@@H]1CCCCO[C@@H](CN(C)CC2CC2)[C@@H](C)CN([C@H](C)CO)C(=O)c2cc(NC(=O)Nc3ccc4c(c3)OCO4)ccc2O1 | ? | . | 25 | 0
C[C@@H]1CN([C@H](C)CO)C(=O)c2cccc(NC(=O)CCCCCC(=O)Nc3ccccc3N)c2O[C@H]1CN(C)S(=O)(=O)c1cccs1 | -48 | 0 | . | 0
C[C@@H]1CCCCO[C@H](CN(C)Cc2ccccc2)[C@H](C)CN([C@@H](C)CO)C(=O)c2cc(NC(=O)Nc3ccc(F)cc3)ccc2O1 | -84* | . | 76 | -1
C[C@@H]1CN([C@@H](C)CO)C(=O)c2cc(NC(=O)c3ccccc3)ccc2O[C@@H](C)CCCCO[C@H]1CN(C)Cc1ccc(C(F)(F)F)cc1 | -84* | -1 | 69 | -1
COc1ccc2c3c([nH]c2c1)[C@H](CO)N(C(=O)Nc1ccc(F)cc1)CC31CCN(S(=O)(=O)c2ccccc2)CC1 | -88* | . | . | 0

Screening results (PubChem BioAssay)
